Experiments:
[1] = Inhibition of PI3K in human MCF7 cells assessed as reduction in AKT phosphorylation at residue S473 incubated for 2 hrs followed by insulin addition by ELISA; assay type: cell-based; conditions: MCF7, 2 h
[2] = target: T1, Phosphatidylinositol 4,5-bisphosphate 3-kinase catalytic subunit alpha isoform (Homo sapiens, UniProt P42336); test: Inhibition of PI3Kalpha (unknown origin) using PIP2:3PS peptide as substrate preincubated for 15 mins followed by ATP addition at Km concentration and further incubated for 150 mins by ADP-Glo assay
Target sequence in this assay (P42336 whole entry, canonical isoform): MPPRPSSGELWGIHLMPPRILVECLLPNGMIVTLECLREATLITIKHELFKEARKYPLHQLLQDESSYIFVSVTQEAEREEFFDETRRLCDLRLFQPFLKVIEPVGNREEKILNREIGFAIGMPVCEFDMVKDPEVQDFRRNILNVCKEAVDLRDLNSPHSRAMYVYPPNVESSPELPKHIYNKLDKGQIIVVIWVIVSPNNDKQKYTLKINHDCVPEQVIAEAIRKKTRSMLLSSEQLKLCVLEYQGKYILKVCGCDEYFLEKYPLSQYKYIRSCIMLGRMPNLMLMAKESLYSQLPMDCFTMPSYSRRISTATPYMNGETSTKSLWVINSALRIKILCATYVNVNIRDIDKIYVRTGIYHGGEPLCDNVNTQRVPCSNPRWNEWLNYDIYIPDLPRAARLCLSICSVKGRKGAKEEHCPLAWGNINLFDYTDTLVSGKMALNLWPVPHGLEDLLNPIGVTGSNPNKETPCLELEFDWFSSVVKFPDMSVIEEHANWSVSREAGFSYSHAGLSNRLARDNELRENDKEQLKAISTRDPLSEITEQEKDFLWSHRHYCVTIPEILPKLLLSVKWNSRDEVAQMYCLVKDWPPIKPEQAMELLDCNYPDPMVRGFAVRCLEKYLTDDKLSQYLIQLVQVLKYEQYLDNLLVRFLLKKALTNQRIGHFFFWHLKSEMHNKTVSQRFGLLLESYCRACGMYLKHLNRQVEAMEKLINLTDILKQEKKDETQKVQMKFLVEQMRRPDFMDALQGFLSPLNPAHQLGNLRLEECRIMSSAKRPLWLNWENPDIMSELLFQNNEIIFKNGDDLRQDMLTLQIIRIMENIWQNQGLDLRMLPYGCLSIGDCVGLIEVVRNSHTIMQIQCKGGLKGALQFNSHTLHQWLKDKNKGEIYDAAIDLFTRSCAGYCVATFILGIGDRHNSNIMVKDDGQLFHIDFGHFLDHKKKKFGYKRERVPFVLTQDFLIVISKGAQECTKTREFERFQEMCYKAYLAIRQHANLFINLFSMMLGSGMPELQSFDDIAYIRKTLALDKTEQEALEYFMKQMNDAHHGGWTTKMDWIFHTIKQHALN

Mus musculus [3] = test: In vivo inhibition of PI3K in po dosed BALB/c nude mouse xenografted with PI3KCA mutant human BT474 cells assessed as reduction in AKT phosphorylation administered once daily measured after 1 to 4 hrs by Western blot analysis; assay type: functional, organism-based; conditions: BT-474
Method in brief: (§1)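 Mice bearing BT-474 subcutaneous xenografts were dosed orally in vehicle 0.5% MC + 0.2% Tween 80. Tumor Akt phosphorylation was assessed for time and dose dependence.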

BT-474 [4] = test: Antitumor activity against PI3KCA mutant human BT474 cells xenografted in BALB/c nude mouse assessed as tumor growth inhibition at 30 mg/kg, po administered once daily and measured after 30 days by caliper method relative to control; assay type: functional; conditions: BT-474, po, 720 h, read-out: TGI
[5] = Protein binding in CD-1 mouse plasma measured after 4 hrs by LC-MS/MS analysis; assay type: ADME, cell-free; conditions: read-out: PPB (converted)
[6] = target: T1, Phosphatidylinositol 4,5-bisphosphate 3-kinase catalytic subunit alpha isoform; test: Inhibition of PI3Kalpha in human BT474 cells expressing P3KCA mutant assessed as reduction in AKT phosphorylation at residue S473 incubated for 2 hrs followed by insulin addition by ELISA; assay type: cell-based; conditions: bt-474
Method in brief: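 Akt phosphorylation was measured in the PIK3CA mutant human breast ductal carcinoma BT-474 cell line, used as a PI3Kα-sensitive cellular readout. IC50 determined.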
Target sequence in this assay (P42336 whole entry, looked up, canonical isoform): as the sequence (P42336 whole entry, canonical isoform) above

[7] = Volume of distribution in BALB/c mouse at 1 mg/kg, iv by HPLC analysis; conditions: in vivo
Mus musculus [8] = test: In vivo inhibition of PI3K in BALB/c nude mouse xenografted with PI3KCA mutant human BT474 cells assessed as reduction in AKT phosphorylation at 15 to 40 mg/kg, po administered once daily by Western blot analysis; assay type: functional, organism-based; conditions: BT-474, TDE = time-dependent effect; method in brief: as §1
BT-474 [9] = test: Antitumor activity against PI3KCA mutant human BT474 cells xenografted in BALB/c nude mouse assessed as tumor growth inhibition at 15 mg/kg, po administered once daily and measured after 30 days by caliper method relative to control; assay type: functional; conditions: BT-474, po, 720 h, read-out: TGI
BT-474 [10] = test: Antitumor activity against PI3KCA mutant human BT474 cells xenografted in po dosed BALB/c nude mouse assessed as tumor growth inhibition administered once daily and measured after 30 days by caliper method; assay type: functional, organism-based
[11] = Half life in Sprague-Dawley rat at 1 mg/kg, iv by HPLC analysis; assay type: ADME, organism-based; conditions: in vivo
[12] = Metabolic stability in human liver microsomes assessed as parent compound remaining at 10 uM preincubated for 10 mins in water bath followed by NADPH addition and measured after 60 mins by LC-MS/MS analysis; assay type: ADME, Microsome; conditions: read-out: Stability
[13] = Oral bioavailability in Sprague-Dawley rat at 3 mg/kg by HPLC analysis; assay type: ADME, organism-based; conditions: in vivo
[14] = Clearance in Beagle dog cryopreserved hepatocytes incubated for 10 mins under shaking condition by LC-MS/MS analysis; assay type: ADME, cell-based, Canis lupus familiaris, Hepatocyte; conditions: read-out: CLH
BT-474 [15] = test: Antitumor activity against PI3KCA mutant human BT474 cells xenografted in BALB/c nude mouse assessed as tumor growth inhibition at 40 mg/kg, po administered once daily and measured after 30 days by caliper method relative to control; assay type: functional; conditions: BT-474, po, 720 h, read-out: TGI
[16] = target: Phosphatidylinositol 4,5-bisphosphate 3-kinase catalytic subunit gamma isoform (Mus musculus, UniProt Q9JHG7); test: Inhibition of PI3Kgamma in mouse RAW264.7 cells assessed as reduction in AKT phosphorylation at residue S473 treated with mouse C5a component and measured after 3 mins
[17] = target: Phosphatidylinositol 4,5-bisphosphate 3-kinase catalytic subunit beta isoform (Homo sapiens, UniProt P42338); test: Inhibition of PI3Kbeta in human MDA-MB-468 cells assessed as reduction in AKT phosphorylation at residue S473 measured after 30 mins by sandwich ELISA
[18] = Oral bioavailability in BALB/c mouse at 10 mg/kg by HPLC analysis; assay type: ADME, organism-based; conditions: in vivo
[19] = Half life in BALB/c mouse at 1 mg/kg, iv by HPLC analysis; conditions: in vivo
[20] = Dose normalized AUC (0 to last) in Sprague-Dawley rat at 3 mg/kg, po by HPLC analysis; assay type: ADME, organism-based; conditions: in vivo
[21] = target: T2, Phosphatidylinositol 4,5-bisphosphate 3-kinase catalytic subunit delta isoform (Homo sapiens, UniProt O00329); test: Inhibition of PI3Kdelta in human Jeko1 cells assessed as reduction in AKT phosphorylation at residue S473 measured after 2 hrs by sandwich ELISA
T2 sequence (O00329 whole entry): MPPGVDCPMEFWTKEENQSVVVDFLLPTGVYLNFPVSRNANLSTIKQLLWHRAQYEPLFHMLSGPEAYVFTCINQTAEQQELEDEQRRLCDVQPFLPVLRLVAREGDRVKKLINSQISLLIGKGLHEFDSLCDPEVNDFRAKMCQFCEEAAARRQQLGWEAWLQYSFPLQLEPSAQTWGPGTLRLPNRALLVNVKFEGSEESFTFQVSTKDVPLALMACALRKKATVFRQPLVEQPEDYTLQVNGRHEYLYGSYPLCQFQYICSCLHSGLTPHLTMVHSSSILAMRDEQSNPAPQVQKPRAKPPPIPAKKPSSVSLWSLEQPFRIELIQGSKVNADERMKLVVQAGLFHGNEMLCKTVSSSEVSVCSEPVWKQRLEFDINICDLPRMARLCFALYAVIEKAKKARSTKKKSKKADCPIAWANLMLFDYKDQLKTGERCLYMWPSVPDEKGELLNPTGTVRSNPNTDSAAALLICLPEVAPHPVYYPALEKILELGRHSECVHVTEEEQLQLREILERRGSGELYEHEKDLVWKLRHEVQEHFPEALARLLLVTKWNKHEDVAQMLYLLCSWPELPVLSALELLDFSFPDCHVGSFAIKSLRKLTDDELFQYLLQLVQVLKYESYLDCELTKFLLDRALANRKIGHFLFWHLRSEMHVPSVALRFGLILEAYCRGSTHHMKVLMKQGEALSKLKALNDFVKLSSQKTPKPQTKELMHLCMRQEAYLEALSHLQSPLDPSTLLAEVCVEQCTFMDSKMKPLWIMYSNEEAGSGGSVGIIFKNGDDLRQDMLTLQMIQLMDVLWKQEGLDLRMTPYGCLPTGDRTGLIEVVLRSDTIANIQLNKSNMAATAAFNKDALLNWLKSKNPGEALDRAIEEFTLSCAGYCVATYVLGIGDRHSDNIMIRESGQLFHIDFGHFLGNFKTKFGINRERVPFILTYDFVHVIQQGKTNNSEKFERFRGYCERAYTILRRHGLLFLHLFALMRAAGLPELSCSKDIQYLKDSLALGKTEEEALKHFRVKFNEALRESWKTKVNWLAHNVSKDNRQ

[22] = Dose normalized AUC (0 to last) in BALB/c mouse at 10 mg/kg, po by HPLC analysis; assay type: ADME, organism-based; conditions: in vivo

Sequence of Phosphatidylinositol 4,5-bisphosphate 3-kinase catalytic subunit gamma isoform (Q9JHG7 whole entry, canonical isoform): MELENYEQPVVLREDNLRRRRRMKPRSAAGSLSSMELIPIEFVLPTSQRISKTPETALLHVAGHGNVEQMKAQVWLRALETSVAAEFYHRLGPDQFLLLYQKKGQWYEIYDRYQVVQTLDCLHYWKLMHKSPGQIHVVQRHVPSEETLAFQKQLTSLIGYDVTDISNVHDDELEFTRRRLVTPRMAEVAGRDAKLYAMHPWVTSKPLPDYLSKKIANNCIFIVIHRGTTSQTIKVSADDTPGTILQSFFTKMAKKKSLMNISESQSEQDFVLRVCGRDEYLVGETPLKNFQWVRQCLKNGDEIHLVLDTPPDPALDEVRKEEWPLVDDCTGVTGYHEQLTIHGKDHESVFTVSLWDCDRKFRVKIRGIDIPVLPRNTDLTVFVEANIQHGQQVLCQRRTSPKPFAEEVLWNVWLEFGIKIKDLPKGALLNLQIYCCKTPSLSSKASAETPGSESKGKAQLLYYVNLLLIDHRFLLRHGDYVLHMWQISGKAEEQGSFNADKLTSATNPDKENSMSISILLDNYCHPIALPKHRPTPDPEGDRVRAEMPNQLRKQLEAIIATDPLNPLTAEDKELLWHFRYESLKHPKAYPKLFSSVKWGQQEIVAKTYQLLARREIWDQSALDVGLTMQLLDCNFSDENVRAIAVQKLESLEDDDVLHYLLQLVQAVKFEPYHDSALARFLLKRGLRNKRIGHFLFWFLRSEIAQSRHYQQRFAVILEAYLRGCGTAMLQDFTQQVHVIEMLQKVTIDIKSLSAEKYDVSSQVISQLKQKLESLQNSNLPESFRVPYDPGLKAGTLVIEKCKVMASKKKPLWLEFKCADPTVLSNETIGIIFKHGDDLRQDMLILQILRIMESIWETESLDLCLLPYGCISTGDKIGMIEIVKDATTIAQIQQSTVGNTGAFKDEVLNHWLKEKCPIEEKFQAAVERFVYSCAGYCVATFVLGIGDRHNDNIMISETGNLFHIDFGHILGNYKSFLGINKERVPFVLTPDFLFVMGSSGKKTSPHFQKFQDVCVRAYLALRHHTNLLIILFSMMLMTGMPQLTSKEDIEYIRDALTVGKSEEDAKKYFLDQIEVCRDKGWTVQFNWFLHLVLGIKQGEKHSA
Sequence of Phosphatidylinositol 4,5-bisphosphate 3-kinase catalytic subunit beta isoform (P42338 whole entry, canonical isoform): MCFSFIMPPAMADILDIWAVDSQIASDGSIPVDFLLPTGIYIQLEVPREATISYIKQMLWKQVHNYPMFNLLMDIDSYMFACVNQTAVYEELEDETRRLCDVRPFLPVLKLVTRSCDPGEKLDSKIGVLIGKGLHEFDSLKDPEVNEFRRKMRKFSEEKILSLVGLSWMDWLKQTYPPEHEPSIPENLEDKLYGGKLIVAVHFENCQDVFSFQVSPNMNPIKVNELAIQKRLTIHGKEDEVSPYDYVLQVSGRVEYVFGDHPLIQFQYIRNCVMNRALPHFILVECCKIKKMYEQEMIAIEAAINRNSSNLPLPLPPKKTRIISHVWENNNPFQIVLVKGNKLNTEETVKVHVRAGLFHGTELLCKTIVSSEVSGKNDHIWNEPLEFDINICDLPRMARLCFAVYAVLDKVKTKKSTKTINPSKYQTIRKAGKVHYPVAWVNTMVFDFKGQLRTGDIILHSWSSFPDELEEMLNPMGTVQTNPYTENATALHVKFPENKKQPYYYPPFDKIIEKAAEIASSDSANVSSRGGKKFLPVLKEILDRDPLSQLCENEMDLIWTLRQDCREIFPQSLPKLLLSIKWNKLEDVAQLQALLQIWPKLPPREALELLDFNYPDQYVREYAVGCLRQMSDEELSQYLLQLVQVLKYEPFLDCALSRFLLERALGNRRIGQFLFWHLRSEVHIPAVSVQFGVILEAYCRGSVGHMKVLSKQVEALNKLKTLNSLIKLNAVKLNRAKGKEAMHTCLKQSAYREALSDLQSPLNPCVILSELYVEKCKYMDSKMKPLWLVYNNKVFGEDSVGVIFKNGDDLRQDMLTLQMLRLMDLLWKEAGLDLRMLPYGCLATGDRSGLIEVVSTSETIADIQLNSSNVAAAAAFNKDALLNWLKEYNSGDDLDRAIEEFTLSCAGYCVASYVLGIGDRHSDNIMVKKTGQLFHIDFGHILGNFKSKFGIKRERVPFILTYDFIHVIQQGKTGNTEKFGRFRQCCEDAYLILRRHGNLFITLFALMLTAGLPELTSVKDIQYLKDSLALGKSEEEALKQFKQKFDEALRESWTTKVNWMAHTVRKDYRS

CNC(=O)[C@H](C)Cn1cnc2ccc(-c3cnc(OC)c(NS(=O)(=O)c4ccc(F)cc4Cl)c3)cc2c1=O
IC50 [1]: 0.0329 µM | IC50 [2]: 0.0018 µM | inhibition (Mus musculus [3]): Dose-dependent effect | inhibition in vivo at 30 mg/kg (BT-474 [4]): 86% | fraction unbound at 4 h [5]: 0.014 | IC50 [6]: 0.0121 µM | Vd [7]: 0.179 L/kg | inhibition (Mus musculus [8]): Tde | inhibition in vivo at 15 mg/kg (BT-474 [9]): 62.5% | TGI (BT-474 [10]): Dose-dependent effect | half-life [11]: 1.22 h | remaining at 1 h, 10 µM [12]: 44.6% | bioavailability [13]: 46.9% | CLint scaled [14]: < 2.64 L/h/kg | inhibition in vivo at 40 mg/kg (BT-474 [15]): 90.7% | IC50 [16]: > 10 µM | IC50 [17]: 1.39 µM | bioavailability [18]: 59.4% | half-life [19]: 0.966 h | AUClast/dose [20]: 2711 nM·h | IC50 [21]: 0.183 µM | AUClast/dose [22]: 3090 nM·h

From ChEMBL document CHEMBL4619796, “Discovery of 3-Quinazolin-4(3H)-on-3-yl-2,N-dimethylpropanamides as Orally Active and Selective PI3Kα Inhibitors” (ACS Med Chem Lett, 2020)
